Measured values published in ChEMBL document CHEMBL1212764, “Antimicrobial resistance in Haemophilus influenzae respiratory tract isolates in Korea: results of a nationwide acute respiratory infections surveillance” (2010).

Legend:
Assay type in all cases: functional
Haemophilus influenzae [1] = assay: Antimicrobial activity against Haemophilus influenzae isolate by broth microdilution method
Outline: (§1)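 Broth microdilution MIC in freshly prepared Haemophilus test medium per 2008 CLSI guidelines; H. influenzae ATCC 49247 and ATCC 49766 as control strains. Isolates from outpatient nasal aspirates (no prior antibiotics), cultured on blood agar with S. aureus streak and chocolate agar. PBP3 substitutions deduced from ftsI sequencing against the Rd strain; β-lactamase genes (TEM-1, ROB-1) detected by PCR.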

Haemophilus influenzae [2] = assay: Antimicrobial activity against Beta-lactamase-negative, ampicillin-resistant Haemophilus influenzae by broth microdilution method; outline: as §1
Haemophilus influenzae [3] = assay: Antimicrobial activity against Beta-lactamase-positive, ampicillin-resistant Haemophilus influenzae by broth microdilution method; outline: as §1
Haemophilus influenzae [4] = assay: Antimicrobial activity against beta-lactamase-negative, ampicillin-sensitive Haemophilus influenzae by broth microdilution method; outline: as §1
Haemophilus influenzae [5] = assay: Antimicrobial activity against Beta-lactamase-positive, ampicillin-cluvulanate-resistant Haemophilus influenzae by broth microdilution method; outline: as §1
Haemophilus influenzae [6] = assay: Antimicrobial activity against Beta-lactamase-negative, ampicillin-resistant Haemophilus influenzae with penicillin-binding protein 3 by broth microdilution method; outline: as §1
Haemophilus influenzae [7] = assay: Antimicrobial activity against Beta-lactamase-negative, ampicillin-resistant Haemophilus influenzae with Asp350Asn, Ser357Asp, Met377Ile, Ser385Thr, Arg517His substitutions in penicillin-binding protein 3 by broth microdilution method; outline: as §1
Haemophilus influenzae [8] = assay: Antimicrobial activity against Beta-lactamase-positive, ampicillin-cluvulanate-resistant Haemophilus influenzae with Asp350Asn, Met377Ile, Asn526Lys substitutions in penicillin-binding protein 3 by broth microdilution method; outline: as §1
Haemophilus influenzae [9] = assay: Antimicrobial activity against Beta-lactamase-positive, ampicillin-cluvulanate-resistant Haemophilus influenzae with Ala368Thr, Ala502Thr, Asn526Lys substitutions in penicillin-binding protein 3 by broth microdilution method; outline: as §1
Haemophilus influenzae [10] = assay: Antimicrobial activity against Beta-lactamase-positive, ampicillin-cluvulanate-resistant Haemophilus influenzae with Ile449Val, Asn526Lys substitutions in penicillin-binding protein 3 by broth microdilution method; outline: as §1
Haemophilus influenzae [11] = assay: Antimicrobial activity against Beta-lactamase-negative, ampicillin-resistant Haemophilus influenzae with Asp350Asn, Met377Ile, Ala502Val, Asn526Lys substitutions in penicillin-binding protein 3 by broth microdilution method; outline: as §1
Haemophilus influenzae [12] = assay: Antimicrobial activity against Beta-lactamase-negative, ampicillin-resistant Haemophilus influenzae with Asp350Asn, Met377Ile, Asn526Lys substitutions in penicillin-binding protein 3 by broth microdilution method; outline: as §1
Haemophilus influenzae [13] = assay: Antimicrobial activity against Beta-lactamase-negative, ampicillin-resistant Haemophilus influenzae with Gly490Glu, Asn526Lys substitutions in penicillin-binding protein 3 by broth microdilution method; outline: as §1
Haemophilus influenzae [14] = assay: Antimicrobial activity against Beta-lactamase-positive, ampicillin-cluvulanate-resistant Haemophilus influenzae with Asp350Asn, Ser357Asp, Met377Ile, Ser385Thr, Arg517His substitutions in penicillin-binding protein 3 by broth microdilution method; outline: as §1
Haemophilus influenzae [15] = assay: Antimicrobial activity against Beta-lactamase-negative, ampicillin-resistant Haemophilus influenzae with Asp350Asn, Ser357Asp, Met377Ile, Ser385Thr, Ala502Thr, Asn526Lys substitutions in penicillin-binding protein 3 by broth microdilution method; outline: as §1
Haemophilus influenzae [16] = assay: Antimicrobial activity against Beta-lactamase-negative, ampicillin-resistant Haemophilus influenzae with Ala502Val, Asn526Lys substitutions in penicillin-binding protein 3 by broth microdilution method; outline: as §1
Haemophilus influenzae [17] = assay: Antimicrobial activity against Beta-lactamase-positive, ampicillin-cluvulanate-resistant Haemophilus influenzae with Ala502Val, Asn526Lys substitutions in penicillin-binding protein 3 by broth microdilution method; outline: as §1
Haemophilus influenzae [18] = assay: Antimicrobial activity against Beta-lactamase-positive, ampicillin-cluvulanate-resistant Haemophilus influenzae with Asp350Asn, Ser357Asp, Ala437Ser, Ala502Thr, Asn526Lys substitutions in penicillin-binding protein 3 by broth microdilution method; outline: as §1
Haemophilus influenzae [19] = assay: Antimicrobial activity against Beta-lactamase-negative, ampicillin-resistant Haemophilus influenzae with Ile449Val, Asn526Lys substitutions in penicillin-binding protein 3 by broth microdilution method; conditions: Haemophilus influenzae; read-out: MIC; outline: as §1
Haemophilus influenzae [20] = assay: Antimicrobial activity against Beta-lactamase-negative, ampicillin-resistant Haemophilus influenzae with Asp350Asn, Ser357Asp, Met377Ile, Ser385Thr, Leu389Phe, substitutions in penicillin-binding protein 3 by broth microdilution method; outline: as §1
Haemophilus influenzae [21] = assay: Antimicrobial activity against Beta-lactamase-positive, ampicillin-cluvulanate-resistant Haemophilus influenzae with Asp350Asn, Ala502Thr, Asn526Lys substitutions in penicillin-binding protein 3 by broth microdilution method; outline: as §1
Haemophilus influenzae [22] = assay: Antimicrobial activity against Beta-lactamase-negative, ampicillin-resistant Haemophilus influenzae with Asp350Asn, Met377Ile, Gly490Glu, Ala502Val, Asn526Lys substitutions in penicillin-binding protein 3 by broth microdilution method; outline: as §1
Haemophilus influenzae [23] = assay: Antimicrobial activity against Beta-lactamase-negative, ampicillin-resistant Haemophilus influenzae with Asp350Asn, Met377Ile, Gly490Glu, Asn526Lys substitutions in penicillin-binding protein 3 by broth microdilution method; outline: as §1
Haemophilus influenzae [24] = assay: Antimicrobial activity against Beta-lactamase-negative, ampicillin-resistant Haemophilus influenzae with Asp350Asn, Ser357Asp, Ser385Thr, Leu389Phe, Ala502Thr, Asn526Lys substitutions in penicillin-binding protein 3 by broth microdilution method; outline: as §1
Haemophilus influenzae [25] = assay: Antimicrobial activity against Beta-lactamase-positive, ampicillin-cluvulanate-resistant Haemophilus influenzae with Asp350Asn, Met377Ile, Ala502Val, Asn526Lys substitutions in penicillin-binding protein 3 by broth microdilution method; outline: as §1
Haemophilus influenzae [26] = assay: Antimicrobial activity against Beta-lactamase-negative, ampicillin-resistant Haemophilus influenzae with Ile449Val, Ala502Thr, Asn526Lys substitutions in penicillin-binding protein 3 by broth microdilution method; outline: as §1
Haemophilus influenzae [27] = assay: Antimicrobial activity against Beta-lactamase-positive, ampicillin-cluvulanate-resistant Haemophilus influenzae with Asp350Asn, Met377Ile, Ser385Thr, Asn526Lys substitutions in penicillin-binding protein 3 by broth microdilution method; outline: as §1
Haemophilus influenzae [28] = assay: Antimicrobial activity against Beta-lactamase-positive, ampicillin-cluvulanate-resistant Haemophilus influenzae with Asp350Asn, Met377Ile, Gly490Glu, Ala502Val, Asn526Lys substitutions in penicillin-binding protein 3 by broth microdilution method; outline: as §1
Haemophilus influenzae [29] = assay: Antimicrobial activity against Beta-lactamase-negative, ampicillin-resistant Haemophilus influenzae with Ser311Pro, Ala502Thr, Asn526Lys substitutions in penicillin-binding protein 3 by broth microdilution method; outline: as §1
Haemophilus influenzae [30] = assay: Antimicrobial activity against Beta-lactamase-positive, ampicillin-cluvulanate-resistant Haemophilus influenzae with Asp350Asn, Ala437Ser substitutions in penicillin-binding protein 3 by broth microdilution method; outline: as §1

O=C(N[C@H](CO)[C@H](O)c1ccc([N+](=O)[O-])cc1)C(Cl)Cl [CHLORAMPHENICOL]
8 µg/mL: MIC90 (Haemophilus influenzae [3]) | MIC90 (Haemophilus influenzae [5])
0.5 µg/mL: MIC50 (Haemophilus influenzae [1]) | MIC50 (Haemophilus influenzae [2]) | MIC50 (Haemophilus influenzae [3]) | MIC50 (Haemophilus influenzae [4]) | MIC90 (Haemophilus influenzae [4]) | MIC50 (Haemophilus influenzae [5])
1 µg/mL: MIC90 (Haemophilus influenzae [1]) | MIC90 (Haemophilus influenzae [2])

CC[C@H]1OC(=O)[C@H](C)[C@@H](O[C@H]2C[C@@](C)(OC)[C@@H](O)[C@H](C)O2)[C@H](C)[C@@H](O[C@@H]2O[C@H](C)C[C@H](N(C)C)[C@H]2O)[C@](C)(OC)C[C@@H](C)C(=O)[C@H](C)[C@@H](O)[C@]1(C)O [CLARITHROMYCIN]
8 µg/mL: MIC50 (Haemophilus influenzae [1]) | MIC50 (Haemophilus influenzae [2]) | MIC50 (Haemophilus influenzae [3]) | MIC50 (Haemophilus influenzae [4]) | MIC50 (Haemophilus influenzae [5])
32 µg/mL: MIC90 (Haemophilus influenzae [2])
16 µg/mL: MIC90 (Haemophilus influenzae [1]) | MIC90 (Haemophilus influenzae [3]) | MIC90 (Haemophilus influenzae [4]) | MIC90 (Haemophilus influenzae [5])

CO/N=C(\C(=O)N[C@@H]1C(=O)N2C(C(=O)O)=C(COC(C)=O)CS[C@H]12)c1csc(N)n1 [CEFOTAXIME]
0.188 µg/mL: MIC (Haemophilus influenzae [14]) | MIC (Haemophilus influenzae [17]) | MIC (Haemophilus influenzae [25]) | MIC (Haemophilus influenzae [28])
0.079 µg/mL: MIC (Haemophilus influenzae [9]) | MIC (Haemophilus influenzae [18]) | MIC (Haemophilus influenzae [21])
0.094 µg/mL: MIC (Haemophilus influenzae [10])
0.069 µg/mL: MIC (Haemophilus influenzae [11]) | MIC (Haemophilus influenzae [16]) | MIC (Haemophilus influenzae [22])
0.708 µg/mL: MIC (Haemophilus influenzae [19])
0.25 µg/mL: MIC (Haemophilus influenzae [7]) | MIC90 (Haemophilus influenzae [4])
0.532 µg/mL: MIC (Haemophilus influenzae [8]) | MIC (Haemophilus influenzae [27])
0.194 µg/mL: MIC (Haemophilus influenzae [15]) | MIC (Haemophilus influenzae [24]) | MIC (Haemophilus influenzae [26]) | MIC (Haemophilus influenzae [29])
1.7 µg/mL: MIC (Haemophilus influenzae [20])
1 µg/mL: MIC90 (Haemophilus influenzae [2]) | MIC90 (Haemophilus influenzae [5])
0.125 µg/mL: MIC90 (Haemophilus influenzae [1]) | MIC90 (Haemophilus influenzae [3]) | MIC (Haemophilus influenzae [30])
0.063 µg/mL: MIC (Haemophilus influenzae [6]) | MIC50 (Haemophilus influenzae [1]) | MIC (Haemophilus influenzae [12]) | MIC (Haemophilus influenzae [13]) | MIC50 (Haemophilus influenzae [2]) | MIC50 (Haemophilus influenzae [3]) | MIC50 (Haemophilus influenzae [4]) | MIC50 (Haemophilus influenzae [5]) | MIC (Haemophilus influenzae [23])
